Experiment [1] concerns Tobacco mosaic virus. The experiment is described as follows: Antiviral activity against Tobacco mosaic virus (TMV) inoculated in Nicotiana tabacum cv. K326 leaves assessed as inhibition of virus multiplication at 0.2 mg/ml at 25 degC measured after 48 hr by indirect ELISA/leaf-disk method. The experiment is classed as functional. An outline of the steps: (§1)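 N. tabacum cv. K326 leaves mechanically inoculated with TMV at 10 µg/mL. After 7 h, 10-mm disks were floated on compound solutions (DMSO, diluted with water) for 48 h at 25 ± 1 °C. Solvent-only and healthy-leaf disks were controls; six repetitions. Ground disks were assayed by indirect ELISA (OD405) against an in-plate TMV standard curve. Inhibition was calculated relative to the solvent control.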

Experiment [2] concerns Tobacco mosaic virus. The experiment is described as follows: Antiviral activity against Tobacco mosaic virus (TMV) inoculated in Nicotiana tabacum cv. K326 leaves assessed as inhibition of virus multiplication at 0.025 mg/ml at 25 degC measured after 48 hr by indirect ELISA/leaf-disk method. The experiment is classed as functional. An outline of the steps:
as §1
Background: In an ELISA, binding on a coated surface is turned into a signal by an enzyme label.

Experiment [3] deals with Tobacco mosaic virus. The experiment is described as follows: Antiviral activity against Tobacco mosaic virus (TMV) inoculated in Nicotiana tabacum cv. K326 leaves assessed as inhibition of virus multiplication at 25 degC measured after 48 hr by indirect ELISA/leaf-disk method. The experiment is classed as functional, organism-based. An outline of the steps:
as §1

Experiment [4] concerns Tobacco mosaic virus. The experiment is described as follows: Antiviral activity against Tobacco mosaic virus (TMV) inoculated in Nicotiana tabacum cv. K326 leaves assessed as inhibition of virus multiplication at 0.1 mg/ml at 25 degC measured after 48 hr by indirect ELISA/leaf-disk method. The experiment is classed as functional. An outline of the steps: as §1
Experiment [5] has as its system Tobacco mosaic virus. In words: Antiviral activity against Tobacco mosaic virus (TMV) inoculated in Nicotiana tabacum cv. K326 leaves assessed as inhibition of virus multiplication at 0.4 mg/ml at 25 degC measured after 48 hr by indirect ELISA/leaf-disk method. The experiment is classed as functional. The gist of the method:
as §1

For experiment [6], the system named is Tobacco mosaic virus. In words: Antiviral activity against Tobacco mosaic virus (TMV) inoculated in Nicotiana tabacum cv. K326 leaves assessed as inhibition of virus multiplication at 0.05 mg/ml at 25 degC measured after 48 hr by indirect ELISA/leaf-disk method. The experiment is classed as functional. An outline of the steps:
as §1

SMILES strings stand for the structures. ≈ marks a conversion by molar mass, not a printed value.

For the compound `C[C@@H]1CC[C@]2(C(=O)O[C@@H]3O[C@H](CO)[C@@H](O)[C@H](O)[C@H]3O)CC[C@]3(C)C(=CC[C@@H]4[C@@]5(C)CC[C@H](O)C(C)(C)[C@@H]5CC[C@]43C)[C@@H]2[C@]1(C)O`, in the experiment on Tobacco mosaic virus [1], the inhibition at 200 µg/mL stood at 27%.

Turning to `CC1(C)CC[C@]2(C(=O)O[C@@H]3O[C@H](CO)[C@@H](O)[C@H](O)[C@H]3O)CC[C@]3(C)C(=CC[C@@H]4[C@@]5(C)CC[C@H](O)C(C)(C)[C@@H]5CC[C@]43C)[C@@H]2[C@@H]1O`, in the experiment with Tobacco mosaic virus [2], the inhibition at 25 µg/mL amounted to 7.6%. Moreover, in the experiment with Tobacco mosaic virus [3], the EC50 was found to be 80 µg/mL (≈ 126 µM). Also, in the experiment with Tobacco mosaic virus [1], the inhibition at 200 µg/mL was 84.5%. Also, the inhibition at 100 µg/mL in the experiment with Tobacco mosaic virus [4] was found to be 65.7%. Besides, the inhibition at 400 µg/mL in the experiment with Tobacco mosaic virus [5] stood at 89.2%. For the same compound, the inhibition at 50 µg/mL with Tobacco mosaic virus [6] turned out to be 25.3%.

For `C[C@@H]1CC[C@]2(C(=O)O[C@@H]3O[C@H](CO)[C@@H](O)[C@H](O)[C@H]3O)CC[C@]3(C)C(=CC[C@@H]4[C@@]5(C)C[C@@H](O)[C@H](O)[C@@](C)(CO)[C@@H]5CC[C@]43C)[C@@H]2[C@]1(C)O` [NIGAICHIGOSIDE F1], in the experiment on Tobacco mosaic virus [1], the inhibition at 200 µg/mL came to 24.9%.

`C[C@@H]1CC[C@]2(C(=O)O[C@@H]3O[C@H](CO)[C@@H](O)[C@H](O)[C@H]3O)CC[C@]3(C)C(=CC[C@@H]4[C@@]5(C)CC[C@H](O[C@@H]6OC[C@@H](O)[C@H](O)[C@H]6O)C(C)(C)[C@@H]5CC[C@]43C)[C@@H]2[C@]1(C)O` [OBLONGANOSIDE H]: the inhibition at 200 µg/mL with Tobacco mosaic virus [1] worked out at 37.4%.

With `C[C@@H]1CC[C@]2(C(=O)O[C@@H]3O[C@H](CO)[C@@H](O)[C@H](O)[C@H]3O)CC[C@]3(C)C(=CC[C@@H]4[C@@]5(C)CC[C@H](O[C@@H]6OC[C@@H](O)[C@H](O)[C@H]6O)[C@@](C)(CO)[C@@H]5CC[C@]43C)[C@@H]2[C@]1(C)O` [OBLONGANOSIDE I], the inhibition at 200 µg/mL in the experiment on Tobacco mosaic virus [1] came out at 31.7%.

For the compound `C[C@@H]1CC[C@]2(C(=O)O[C@@H]3O[C@H](CO)[C@@H](O)[C@H](O)[C@H]3O)CC[C@]3(C)C(=CC[C@@H]4[C@@]5(C)CC[C@@H]6O[C@H](CO)OC[C@@]6(C)[C@@H]5CC[C@]43C)[C@@H]2[C@]1(C)O` [OBLONGANOSIDE J], the inhibition at 200 µg/mL with Tobacco mosaic virus [1] was 28.1%.

Regarding `CC1(C)CC[C@]2(C(=O)O[C@@H]3O[C@H](CO)[C@@H](O)[C@H](O)[C@H]3O)CC[C@]3(C)C(=CC[C@@H]4[C@@]5(C)CC[C@H](O[C@@H]6OC[C@@H](O)[C@H](O)[C@H]6O)C(C)(C)[C@@H]5CC[C@]43C)[C@@H]2[C@@H]1O` [OBLONGANOSIDE K], the inhibition at 25 µg/mL with Tobacco mosaic virus [2] was 13.1%. For the same compound, the EC50 in the experiment with Tobacco mosaic virus [3] was found to be 76 µg/mL (≈ 99.1 µM). In addition, the inhibition at 200 µg/mL with Tobacco mosaic virus [1] worked out at 85.7%. The inhibition at 100 µg/mL with Tobacco mosaic virus [4] stood at 63.9%. Besides, the inhibition at 400 µg/mL with Tobacco mosaic virus [5] came out at 88.5%. In addition, in the experiment on Tobacco mosaic virus [6], the inhibition at 50 µg/mL came to 31.4%.

Consider `CC1(C)[C@@H](O[C@@H]2OC[C@@H](O)[C@H](O)[C@H]2O)CC[C@]2(C)[C@H]3CC=C4[C@@H]5C[C@](C)(CO)CC[C@]5(C(=O)O[C@@H]5O[C@H](CO)[C@@H](O)[C@H](O)[C@H]5O)CC[C@@]4(C)[C@]3(C)CC[C@@H]12` [OBLONGANOSIDE L], for which, in the experiment on Tobacco mosaic virus [1], the inhibition at 200 µg/mL is 46.9%.

For `CC1(C)CC[C@]2(C(=O)O[C@@H]3O[C@H](CO)[C@@H](O)[C@H](O)[C@H]3O)CC[C@]3(C)C(=CC[C@@H]4[C@@]5(C)CC[C@H](O[C@@H]6OC[C@@H](O)[C@H](O)[C@H]6O)[C@@](C)(CO)[C@@H]5CC[C@]43C)[C@@H]2[C@@H]1O` [OBLONGANOSIDE M], in the experiment with Tobacco mosaic virus [2], the inhibition at 25 µg/mL turned out to be 5.2%. The EC50 in the experiment with Tobacco mosaic virus [3] was 85 µg/mL (≈ 109 µM). In addition, in the experiment with Tobacco mosaic virus [1], the inhibition at 200 µg/mL turned out to be 78.5%. For the same compound, in the experiment on Tobacco mosaic virus [4], the inhibition at 100 µg/mL was 61.5%. Moreover, the inhibition at 400 µg/mL in the experiment with Tobacco mosaic virus [5] amounted to 85.3%. For the same compound, the inhibition at 50 µg/mL in the experiment on Tobacco mosaic virus [6] worked out at 32.7%.

`C[C@@H]1CC[C@]2(C(=O)O[C@@H]3O[C@H](CO)[C@@H](O)[C@H](O)[C@H]3O)CC[C@]3(C)C(=CC[C@@H]4[C@@]5(C)CC[C@H](O)[C@@](C)(CO)[C@@H]5CC[C@]43C)[C@@H]2[C@]1(C)O` [PEDUNCULOSIDE]: in the experiment on Tobacco mosaic virus [1], the inhibition at 200 µg/mL was 41.5%.

One may read the inhibition as the change of the read-out against control, counted positive when it falls. The EC50 is the concentration needed to bring the measured effect to its halfway point.

(Values after ChEMBL document CHEMBL3045729, “Anti-tobacco mosaic virus (TMV) triterpenoid saponins from the leaves of Ilex oblonga” (J Agric Food Chem, 2007).)
